Measured values as given in ChEMBL document CHEMBL3045276, “Synthesis and biological activity of some novel trifluoromethyl-substituted 1,2,4-triazole and bis(1,2,4-triazole) Mannich bases containing piperazine rings” (2010).

Columns and labels:
Assay type in all cases: functional
Echinochloa crus-galli [1] = test: Herbicidal activity against Echinochloa crus-galli (barnyard grass) assessed as inhibition of seedling growth at 100 ug/mL at 28 degC
Method in brief: (§1)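 Ten barnyardgrass seeds placed in cup over glass beads and filter paper holding 5 mL aqueous test solution (emulsified if needed); germinated 65 h at 28 ± 1 °C under light. Mean above-ground seedling height per cup measured; inhibition percentage derived.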

[2] = test system: Brassica rapa subsp. oleifera; test: Herbicidal activity against Brassica rapa subsp. oleifera assessed as inhibition of root growth at 10 ug/mL at 28 degC
Method in brief: (§2)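 Rape seeds soaked 4 h in distilled water, then 15 per 6 cm dish on filter paper wetted with 2 mL aqueous test solution (emulsified if needed); germinated 65 h at 28 ± 1 °C in darkness. Mean length of 10 roots per dish measured; percentage inhibition calculated against distilled-water check.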

[3] = test system: Brassica rapa subsp. oleifera; test: Herbicidal activity against Brassica rapa subsp. oleifera assessed as inhibition of root growth at 100 ug/mL at 28 degC; method in brief: as §2
Sclerotinia sclerotiorum = test: Fungicidal activity against Sclerotinia sclerotiorum in cucumber plant two seed leaves stage assessed as control efficacy from disease indices at 500 ug/mL at 18 to 30 degC and above 80%RH relative to control; details: read-out: GI
Method in brief: (§3)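 Cucumber seeds germinated (soaked 2 h in water at 50 °C, kept moist 24 h at 28 °C) and grown in 1:1 vermiculite/peat; two-seed-leaf plants sprayed at 500 μg/mL, then inoculated 2 h later by spraying conidial (C. cassiicola, A. citrullina, P. cubensis), bacterial (P. syringae) or mycelial (S. sclerotiorum) suspension. Held 18-30 °C, >80% RH; four repeats; control efficacy = (CK−PT)/CK×100 from disease indices once untreated plants fully symptomatic.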

[4] = test system: Pseudoperonospora cubensis; test: Fungicidal activity against Pseudoperonospora cubensis in cucumber plant two seed leaves stage assessed as control efficacy from disease indices at 500 ug/mL at 18 to 30 degC and above 80%RH relative to control; details: read-out: GI; method in brief: as §3
Ascochyta = test: Fungicidal activity against Ascochyta […] in cucumber plant two seed leaves stage assessed as control efficacy from disease indices at 500 ug/mL at 18 to 30 degC and above 80%RH relative to control; details: read-out: GI; method in brief: as §3
[5] = test system: Pseudomonas amygdali pv. lachrymans; test: Fungicidal activity against Pseudomonas syringae pv. lachrymans in cucumber plant two seed leaves stage assessed as control efficacy from disease indices at 500 ug/mL at 18 to 30 degC and above 80%RH relative to control; details: read-out: GI; method in brief: as §3
Corynespora cassiicola = test: Fungicidal activity against Corynespora cassiicola in cucumber plant two seed leaves stage assessed as control efficacy from disease indices at 500 ug/mL at 18 to 30 degC and above 80%RH relative to control; details: read-out: GI; method in brief: as §3
Echinochloa crus-galli [6] = test: Herbicidal activity against Echinochloa crus-galli (barnyard grass) assessed as inhibition of seedling growth at 10 ug/mL at 28 degC; method in brief: as §1

| Structure (SMILES) | inhibition at 100 µg/mL (Echinochloa crus-galli [1]) | inhibition at 10 µg/mL [2] | inhibition at 100 µg/mL [3] | inhibition of growth at 500 µg/mL (Sclerotinia sclerotiorum) | inhibition of growth at 500 µg/mL [4] | inhibition of growth at 500 µg/mL (Ascochyta) | inhibition of growth at 500 µg/mL [5] | inhibition of growth at 500 µg/mL (Corynespora cassiicola) | inhibition at 10 µg/mL (Echinochloa crus-galli [6]) |
| --- | --- | --- | --- | --- | --- | --- | --- | --- | --- |
| FC(F)(F)c1nn(CN2CCN(Cn3nc(C(F)(F)F)n(/N=C/c4ccccc4)c3=S)CC2)c(=S)n1/N=C/c1ccccc1 | 25.1% | 0% | 35.1% | 67.6% | 78.9% | 25.6% | 56.4% | 70.9% | 16.2% |
| Fc1ccccc1/C=N/n1c(C(F)(F)F)nn(CN2CCN(Cn3nc(C(F)(F)F)n(/N=C/c4ccccc4F)c3=S)CC2)c1=S | 26.6% | 0% | 4.3% | 25.9% | 79.9% | 86.5% | 6.8% | 84.7% | 10.7% |
| COc1ccc(/C=N/n2c(C(F)(F)F)nn(CN3CCN(Cn4nc(C(F)(F)F)n(/N=C/c5ccc(OC)cc5)c4=S)CC3)c2=S)cc1 | 25.5% | 0% | 29.5% | 62% | 84.5% | 89.7% | 55.6% | 44.1% | 5.5% |
| Cc1ccc(/C=N/n2c(C(F)(F)F)nn(CN3CCN(Cn4nc(C(F)(F)F)n(/N=C/c5ccc(C)c(C)c5)c4=S)CC3)c2=S)cc1C | 28% | 0% | 27.4% | 32.7% | 78.7% | 26% | 36.7% | 67.4% | 1.5% |
| Fc1ccccc1/C=N/n1c(C(F)(F)F)nn(CN2CCN(c3ncccn3)CC2)c1=S | 15.3% | 70.8% | 74.5% | 47.3% | 64.9% | 61.3% | 45.4% | 40.3% | 9.9% |
| COc1ccc(/C=N/n2c(C(F)(F)F)nn(CN3CCN(c4ncccn4)CC3)c2=S)cc1 | 18.6% | 53.5% | 78.8% | 75.3% | 79.5% | 73.4% | 68.1% | 73.4% | 0% |
| Cc1ccnc(N2CCN(Cn3nc(C(F)(F)F)n(/N=C/c4ccccc4)c3=S)CC2)n1 | 15.3% | 0% | 12.5% | 36.8% | 78.6% | 62.4% | 20.4% | 49.2% | 8.7% |
| Cc1ccnc(N2CCN(Cn3nc(C(F)(F)F)n(/N=C/c4ccccc4F)c3=S)CC2)n1 | 8% | 0% | 24.4% | 52.2% | 75.5% | 57.8% | 62.3% | -5.3% | 0% |
| COc1ccc(/C=N/n2c(C(F)(F)F)nn(CN3CCN(c4nccc(C)n4)CC3)c2=S)cc1 | 34.3% | 0% | 30.3% | 50.9% | 72.5% | 67.7% | 30.6% | 52.8% | 15.3% |
| Cc1ccnc(N2CCN(Cn3nc(C(F)(F)F)n(/N=C/c4ccc(C)c(C)c4)c3=S)CC2)n1 | 27.8% | 0% | 11.2% | 51.9% | 69.5% | 70% | 22% | 38.7% | 0% |
| Cc1ccnc(N2CCN(Cn3nc(C(F)(F)F)n(/N=C/c4ccc(Cl)cc4)c3=S)CC2)n1 | 96.7% | 0% | 68.6% | 70.3% | 91.2% | 61.3% | 21.1% | 71.1% | 10.2% |
